From ChEMBL document CHEMBL1137805, “In vitro cytotoxicity of the protoberberine-type alkaloids” (2001)

Experiments:
Format in all cases: functional
[1] = Cytotoxicity against human breast cancer cells; settings: Cancer cell lines
In short: (§1)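 Subpanel values are mean GI50 over the panel's strains of each tumour type: breast 5, colon 6, lung 6 or 7, ovarian 5, stomach 6. […] Cells were grown in RPMI 1640 with 5% FBS at 37 °C under 5% CO2.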

MKN-28 = experiment: Cytotoxicity against human MKN28 cells
In short: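 Each line was grown in RPMI 1640 with 5% FBS and penicillin ([…]) at 37 °C under 5% CO2. Cells were plated, attached overnight, and exposed to drug for 48 h. Sulforhodamine B staining was read at 525 nm, with control, test and time-zero absorbances. % growth = 100×(T−T0)/(C−T0), or […] T<T0. GI50 is the concentration giving 50% growth.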

[2] = Cytotoxicity against human stomach cancer cells; settings: Cancer cell lines; in short: as §1
[3] = Cytotoxicity against human colon cancer cells; settings: Cancer cell lines; in short: as §1
[4] = Cytotoxicity against human ovarian cancer cells; settings: Cancer cell lines; in short: as §1
[5] = Cytotoxicity against human CNS cancer cells; settings: Cancer cell lines
[6] = Cytotoxicity against human lung cancer cells; settings: Cancer cell lines; in short: as §1

| Structure (SMILES) | GI50 [1] [nM] | GI50 (MKN-28) [nM] | GI50 [2] [nM] | GI50 [3] [nM] | GI50 [4] [nM] | GI50 [5] [nM] | GI50 [6] [nM] |
| --- | --- | --- | --- | --- | --- | --- | --- |
| CCCCCCc1c2[n+](cc3c(OC)c(OC)ccc13)CCc1cc3c(cc1-2)OCO3 | 760 | 830 | 760 | 720 | 1170 | 1200 | 490 |
| CCCCCCc1c2[n+](cc3c(OC)c(OC)ccc13)CCc1cc(OC)c(OC)cc1-2 [13-HEXYLPALMATINE] | 1050 | < 2690 | 3470 | 1820 | 2880 | 2950 | 2140 |
| COc1cc(Br)c2cc3[n+](c(-c4ccccc4)c2c1OC)CCc1cc2c(cc1-3)OCO2 | 1000 | < 2690 | 1910 | 1550 | 2450 | 2000 | 2190 |
| CO[C@@]12[C@H](COC(N)=O)C3=C(C(=O)C(C)=C(N)C3=O)N1C[C@@H]1N[C@@H]12 [MITOMYCIN] | 34 |  | 100 | 180 | 120 |  | 23 |
| COc1cccc2c1C(=O)c1c(O)c3c(c(O)c1C2=O)C[C@@](O)(C(=O)CO)C[C@@H]3O[C@H]1C[C@H](N)[C@H](O)[C@H](C)O1 [DOXORUBICIN] | 1820 |  | 5820 | 2550 | 4350 |  | 400 |
| CCCCc1c2[n+](cc3c(OC)c(OC)ccc13)CCc1cc3c(cc1-2)OCO3 | 6310 | < 2690 | 3900 | 2510 | 5250 | 3710 | 1780 |
| CCCCc1c2c(OC)c(OC)cc(Br)c2cc2[n+]1CCc1cc3c(cc1-2)OCO3 | 520 | < 2690 | 1290 | 1110 | 1380 | 1910 | 1540 |
| CCCCCCc1c2c(OC)c(OC)cc(Br)c2cc2[n+]1CCc1cc3c(cc1-2)OCO3 | 310 | 410 | 340 | 440 | 480 | 410 | 410 |
